Published values of several laboratories.
Protocols differ between the studies behind these lines.
Effect on: cell growth or viability

Structure (SMILES) | cell line | method | time | IC50 [nM]
Nc1ccccc1NC(=O)c1ccc(Cn2cnc3c(Nc4ccc(Cl)cc4)ncnc32)cc1 | NALM-6 | MTT | 72 h | 1550
CC(C)(C)c1cnc(CSc2cnc(NC(=O)C3CCN(C(=O)CCCCCCCN4Cc5cc6c(cc5C4)C(=O)N(C4CCC(=O)NC4=O)C6=O)CC3)s2)o1 (stereo not drawn) | NALM-6 | MTT | – | 23.4
O=C(NO)c1ccc(Cn2cnc3c(Nc4ccc(Cl)cc4)ncnc32)cc1 | NALM-6 | MTT | 72 h | 410
Cc1cc(Nc2ncnc3ccc(NC4=NC(C)(C)CO4)cc23)ccc1Oc1ccn2ncnc2c1 | HCC1419 | ATP luminescence | – | 30.2
O=C(CCc1ccc(Cl)cc1)N1C(=O)C(=Nc2ccc(Cl)cc2Br)c2ccccc21 | L02 | MTT | 48 h | > 100000
Cc1ncsc1-c1ccc(CNC(=O)[C@@H]2C[C@@H](O)CN2C(=O)[C@@H](NC(=O)C2(F)CC2)C(C)(C)C)c(OCCOc2ccc(CN3CCN(c4cc(-c5ccccc5O)nnc4N)CC3)cc2)c1 | NCI-H1944 | ATP luminescence | 7 days | 168
C(=N\Nc1cc(N/N=C/c2cccc3cccnc23)ncn1)/c1cccc2cccnc12 | L02 | MTT | 48 h | 31600
CS(=O)(=O)CCNCc1ccc(-c2ccc3ncnc(Nc4ccc(OCc5cccc(F)c5)c(Cl)c4)c3c2)o1 | HCC1419 | ATP luminescence | – | 54.4
Cc1nc(Nc2ncc(C(=O)Nc3c(C)cccc3Cl)s2)cc(N2CC[C@H](O)C2)n1 | REH | ATP luminescence | 72 h | > 10000
Cc1cccc(N=C2C(=O)N(Cc3cccc(Cl)c3)c3ccccc32)c1 | L02 | MTT | 48 h | 25800
C=C[C@]1(C)C=C2CC[C@H]3C(C)(C)CCC[C@]3(C)[C@H]2CC1 | MOLT-3 | XTT | 75 h | 125000
Nc1ccccc1NC(=O)c1ccc(Cn2cnc3c(Nc4ccc(Br)cc4F)ncnc32)cc1 | NALM-6 | MTT | 72 h | 1540
O=C1C(=Nc2ccc(Cl)cc2)c2ccccc2N1Cc1cccc(Cl)c1 | L02 | MTT | 48 h | 32000
COC[C@H](NC(=O)c1ccn(S(C)(=O)=O)c1)C(=O)Nc1nc(-c2cccc(N3C[C@@H](C)O[C@@H](C)C3)n2)cs1 | NCI-H1944 | ATP luminescence | 7 days | 45.1
COc1cc([C@@H]2c3cc4c(cc3[C@@H](O[C@@H]3O[C@@H]5CO[C@@H](C)O[C@H]5[C@H](O)[C@H]3O)[C@H]3COC(=O)[C@H]23)OCO4)cc(OC)c1O | MOLT-3 | XTT | – | 61
COc1cc(N=C2C(=O)Nc3ccccc32)cc(OC)c1 | L02 | MTT | 48 h | > 100000
O=C(NO)c1ccc(Cn2cnc3c(Nc4cccc([N+](=O)[O-])c4)ncnc32)cc1 | NALM-6 | MTT | 72 h | 1900
COc1cc([C@@H]2c3cc4c(cc3[C@@H](O[C@@H]3O[C@@H]5CO[C@@H](C)O[C@H]5[C@H](O)[C@H]3O)[C@H]3COC(=O)[C@H]23)OCO4)cc(OC)c1O | MOLT-3 | XTT | 75 h | 78
CC(C)c1cccc(C(C)C)c1N=C1C(=O)N(Cc2ccccc2)c2ccccc21 | L02 | MTT | 48 h | 59000
C=C1C[C@@]23CC[C@H]4[C@@](C)(CCC[C@@]4(C)C(=O)O)[C@@H]2CC[C@@H]1C3 | MOLT-3 | XTT | 75 h | 116000
Cc1cccc(N=C2C(=O)N(Cc3ccc(Br)cc3)c3ccccc32)c1 | L02 | MTT | 48 h | 26000
C(=N\Nc1cc(N/N=C/c2cccc3cccnc23)nc(-c2ccccc2)n1)/c1cccc2cccnc12 | L02 | MTT | 48 h | > 100000
CN(C)C(=O)c1cc2cnc(Nc3ccc(-c4ccc5c(=O)cc(N6CCOCC6)oc5c4)cc3)nc2n1C1CCCC1 | Hs68 | ATP luminescence | 72 h | 1150
O=C1C(=Nc2ccc(Cl)cc2)c2ccccc2N1Cc1ccc(Br)cc1 | L02 | MTT | 48 h | > 100000
